Test results: ChEMBL document CHEMBL1146476, “Structure-activity relationships of ring C-secotaxoids. 1. Acylative modifications” (J Nat Prod, 2004)

What was measured:
[1] = tested on: MCF7; test: Cytotoxicity against human MCF7 cells after 72 hrs by SRB assay; assay type: functional, cell-based; conditions: MCF7, 72 h
[2] = tested on: MCF7; test: Cytotoxicity against human multidrug-resistant MCF7 cells after 72 hrs by SRB assay; assay type: functional, cell-based; conditions: MCF7, 72 h
In short: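 Monolayer cultures kept in RPMI-1640 with 5% FCS, 5% NuSerum IV, 20 mM HEPES, 2 mM L-glutamine at 37 °C, 5% CO2. Cells seeded at 800-1500/well and allowed to attach 15-18 h, then given 10 concentrations spanning 5 logs (DMSO stock diluted in RPMI-1640/10 mM HEPES) for 72 h. Fixed with cold TCA, stained with 0.4% SRB, OD 570 nm. Sigmoid-Emax nonlinear regression fit.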

SMILES | IC50 [1] [nM] | IC50 [2] [nM]
CC(=O)O[C@@]1([C@@H]2/C(C)=C(/OC(=O)OC(C)(C)C)C(=O)C3=C(C)[C@@H](OC(=O)[C@H](O)[C@H](CC(C)C)NC(=O)OC(C)(C)C)C[C@@](O)([C@H]2OC(=O)c2ccccc2)C3(C)C)CO[C@@H]1CCOC(=O)OC(C)(C)C | 51 | 736
CC(=O)O/C1=C(\C)[C@@H]([C@]2(OC(C)=O)CO[C@@H]2CCO)[C@H](OC(=O)c2ccccc2)[C@]2(O)C[C@H](OC(=O)[C@H](O)[C@H](CC(C)C)NC(=O)OC(C)(C)C)C(C)=C(C1=O)C2(C)C | 18 | 1000
CC(=O)O[C@H]1C(=O)[C@@]2(C)[C@H]([C@H](OC(=O)c3ccccc3)[C@]3(O)C[C@H](OC(=O)[C@H](O)[C@@H](NC(=O)c4ccccc4)c4ccccc4)C(C)=C1C3(C)C)[C@]1(OC(C)=O)CO[C@@H]1C[C@@H]2O [PACLITAXEL] | – | 354
CC(=O)O[C@@]1([C@@H]2/C(C)=C(/OC(=O)OCc3ccccc3)C(=O)C3=C(C)[C@@H](OC(=O)[C@H](O)[C@H](CC(C)C)NC(=O)OC(C)(C)C)C[C@@](O)([C@H]2OC(=O)c2ccccc2)C3(C)C)CO[C@@H]1CCO | 53 | 1200
CC(=O)O[C@@]1([C@@H]2/C(C)=C(/OC(=O)[C@@H](O)[C@@H](CC(C)C)NC(=O)OC(C)(C)C)C(=O)C3=C(C)[C@@H](O)C[C@@](O)([C@H]2OC(=O)c2ccccc2)C3(C)C)CO[C@@H]1CCOC(=O)C(C)(C)C | > 3000 | > 3000
CC(=O)OCC[C@H]1OC[C@@]1(OC(C)=O)[C@@H]1/C(C)=C(/OC(C)=O)C(=O)C2=C(C)[C@@H](OC(=O)[C@H](O)[C@H](CC(C)C)NC(=O)OC(C)(C)C)C[C@@](O)([C@H]1OC(=O)c1ccccc1)C2(C)C | 36 | 956
CC(=O)O[C@@]1([C@@H]2/C(C)=C(/O)C(=O)C3=C(C)[C@@H](OC(=O)[C@H](O)[C@H](CC(C)C)NC(=O)OC(C)(C)C)C[C@@](O)([C@H]2OC(=O)c2ccccc2)C3(C)C)CO[C@@H]1CCO | 14 | 1640
